Measurements reported in ChEMBL document CHEMBL3244258, “Derivatives of tetrahydro-1,4-benzodiazepines as potential antihypertensive agents” (1977).

Key:
Rattus norvegicus [1] = assay: Antihypertensive activity in left kidney ligation and contralateral nephrectomy-induced hypertensive Sprague-Dawley rat model assessed as change in systolic blood pressure at 75 mg/kg, po administered via stomach tube; type: functional, Artery
Procedure, shortened: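 Conscious female rats made hypertensive by figure-8 ligature of left kidney, contralateral nephrectomy 1 week later. Dosed orally by stomach tube. Systolic pressure measured at the tail with occluding and sensing cuffs and a pressure transducer, before dosing and 1.5 and 4 h after. Values are group means of 4 or 8 rats.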

Rattus norvegicus [2] = assay: Antihypertensive activity in pithed rat assessed as change in phenylephrine-induced systemic pressor response at 20 mg/kg, iv in presence of 2 mg/kg phenylephrine; type: functional
Procedure, shortened: (§1)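 Ether-anesthetized, artificially respired rats pretreated with atropine 1 mg/kg and d-tubocurarine chloride 1 mg/kg. Carotid arterial pressure recorded; drugs given into the jugular vein. Pressor responses to iv phenylephrine measured before and after one or more iv doses of test compound. Reported as percent change in response.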

Rattus norvegicus [3] = assay: Antihypertensive activity in pithed rat assessed as change in sympathetic outflow activation-induced systemic pressor response at 10 mg/kg, iv at 10 Hz frequency; type: functional
Procedure, shortened: (§2)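 Pithed-rat preparation under ether anesthesia with artificial respiration, pretreated with atropine 1 mg/kg and d-tubocurarine chloride 1 mg/kg. Sympathetic outflow activated electrically at 2.5, 5 or 10 Hz. Carotid pressure responses taken before and after one or more test doses given via jugular vein. Reported as percent change in pressor response.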

Rattus norvegicus [4] = assay: Antihypertensive activity in pithed rat assessed as change in sympathetic outflow activation-induced systemic pressor response at 20 mg/kg, iv at 2.5 Hz frequency; type: functional; procedure, shortened: as §2
Rattus norvegicus [5] = assay: Antihypertensive activity in pithed rat assessed as change in sympathetic outflow activation-induced systemic pressor response at 10 mg/kg, iv at 2.5 Hz frequency; type: functional; procedure, shortened: as §2
Rattus norvegicus [6] = assay: Antihypertensive activity in pithed rat assessed as change in sympathetic outflow activation-induced systemic pressor response at 10 mg/kg, iv at 5 Hz frequency; type: functional; procedure, shortened: as §2
Rattus norvegicus [7] = assay: Antihypertensive activity in pithed rat assessed as change in sympathetic outflow activation-induced systemic pressor response at 20 mg/kg, iv at 5 Hz frequency; type: functional; procedure, shortened: as §2
Rattus norvegicus [8] = assay: Antihypertensive activity in pithed rat assessed as change in phenylephrine-induced systemic pressor response at 10 mg/kg, iv in presence of 4 mg/kg phenylephrine; type: functional; procedure, shortened: as §1
Rattus norvegicus [9] = assay: Antihypertensive activity in pithed rat assessed as change in phenylephrine-induced systemic pressor response at 10 mg/kg, iv in presence of 2 mg/kg phenylephrine; type: functional; procedure, shortened: as §1
Rattus norvegicus [10] = assay: Antihypertensive activity in pithed rat assessed as change in phenylephrine-induced systemic pressor response at 20 mg/kg, iv in presence of 4 mg/kg phenylephrine; type: functional; procedure, shortened: as §1
Rattus norvegicus [11] = assay: Antihypertensive activity in pithed rat assessed as change in sympathetic outflow activation-induced systemic pressor response at 20 mg/kg, iv at 10 Hz frequency; type: functional; procedure, shortened: as §2
Rattus norvegicus [12] = assay: Antihypertensive activity in pithed rat assessed as change in sympathetic outflow activation-induced systemic pressor response at 30 mg/kg, iv at 2.5 Hz frequency; type: functional; procedure, shortened: as §2
Rattus norvegicus [13] = assay: Antihypertensive activity in pithed rat assessed as change in phenylephrine-induced systemic pressor response at 30 mg/kg, iv in presence of 2 mg/kg phenylephrine; type: functional; procedure, shortened: as §1
Rattus norvegicus [14] = assay: Antihypertensive activity in pithed rat assessed as change in phenylephrine-induced systemic pressor response at 30 mg/kg, iv in presence of 4 mg/kg phenylephrine; type: functional; procedure, shortened: as §1
Rattus norvegicus [15] = assay: Antihypertensive activity in pithed rat assessed as change in sympathetic outflow activation-induced systemic pressor response at 30 mg/kg, iv at 5 Hz frequency; type: functional; procedure, shortened: as §2
Rattus norvegicus [16] = assay: Antihypertensive activity in pithed rat assessed as change in sympathetic outflow activation-induced systemic pressor response at 30 mg/kg, iv at 10 Hz frequency; type: functional; procedure, shortened: as §2
Rattus norvegicus [17] = assay: Antihypertensive activity in pithed rat assessed as change in phenylephrine-induced systemic pressor response at 15 mg/kg, iv in presence of 4 mg/kg phenylephrine; type: functional; procedure, shortened: as §1
Rattus norvegicus [18] = assay: Antihypertensive activity in pithed rat assessed as change in sympathetic outflow activation-induced systemic pressor response at 5 mg/kg, iv at 2.5 Hz frequency; type: functional; procedure, shortened: as §2
Rattus norvegicus [19] = assay: Antihypertensive activity in pithed rat assessed as change in sympathetic outflow activation-induced systemic pressor response at 5 mg/kg, iv at 5 Hz frequency; type: functional; procedure, shortened: as §2
Rattus norvegicus [20] = assay: Antihypertensive activity in pithed rat assessed as change in sympathetic outflow activation-induced systemic pressor response at 15 mg/kg, iv at 10 Hz frequency; type: functional; procedure, shortened: as §2
Rattus norvegicus [21] = assay: Antihypertensive activity in pithed rat assessed as change in sympathetic outflow activation-induced systemic pressor response at 5 mg/kg, iv at 10 Hz frequency; type: functional; procedure, shortened: as §2
Rattus norvegicus [22] = assay: Antihypertensive activity in pithed rat assessed as change in phenylephrine-induced systemic pressor response at 5 mg/kg, iv in presence of 2 mg/kg phenylephrine; type: functional; procedure, shortened: as §1
Rattus norvegicus [23] = assay: Antihypertensive activity in pithed rat assessed as change in phenylephrine-induced systemic pressor response at 5 mg/kg, iv in presence of 4 mg/kg phenylephrine; type: functional; procedure, shortened: as §1
Rattus norvegicus [24] = assay: Antihypertensive activity in pithed rat assessed as change in sympathetic outflow activation-induced systemic pressor response at 15 mg/kg, iv at 2.5 Hz frequency; type: functional; procedure, shortened: as §2
Rattus norvegicus [25] = assay: Antihypertensive activity in pithed rat assessed as change in sympathetic outflow activation-induced systemic pressor response at 15 mg/kg, iv at 5 Hz frequency; type: functional; procedure, shortened: as §2
Rattus norvegicus [26] = assay: Antihypertensive activity in pithed rat assessed as change in phenylephrine-induced systemic pressor response at 15 mg/kg, iv in presence of 2 mg/kg phenylephrine; type: functional; procedure, shortened: as §1
Rattus norvegicus [27] = assay: Antihypertensive activity in pithed rat assessed as change in sympathetic outflow activation-induced systemic pressor response at 40 mg/kg, iv at 10 Hz frequency; type: functional; procedure, shortened: as §2
Rattus norvegicus [28] = assay: Antihypertensive activity in pithed rat assessed as change in phenylephrine-induced systemic pressor response at 40 mg/kg, iv in presence of 4 mg/kg phenylephrine; type: functional; procedure, shortened: as §1
Rattus norvegicus [29] = assay: Antihypertensive activity in pithed rat assessed as change in sympathetic outflow activation-induced systemic pressor response at 40 mg/kg, iv at 5 Hz frequency; type: functional; procedure, shortened: as §2
Rattus norvegicus [30] = assay: Antihypertensive activity in pithed rat assessed as change in sympathetic outflow activation-induced systemic pressor response at 40 mg/kg, iv at 2.5 Hz frequency; type: functional; procedure, shortened: as §2
Rattus norvegicus [31] = assay: Antihypertensive activity in pithed rat assessed as change in phenylephrine-induced systemic pressor response at 40 mg/kg, iv in presence of 2 mg/kg phenylephrine; type: functional; procedure, shortened: as §1
Rattus norvegicus [32] = assay: Antihypertensive activity in pithed rat assessed as change in phenylephrine-induced systemic pressor response at 1 mg/kg, iv in presence of 2 mg/kg phenylephrine; type: functional; procedure, shortened: as §1
Rattus norvegicus [33] = assay: Antihypertensive activity in pithed rat assessed as change in sympathetic outflow activation-induced systemic pressor response at 1 mg/kg, iv at 2.5 Hz frequency; type: functional; procedure, shortened: as §2
Rattus norvegicus [34] = assay: Antihypertensive activity in pithed rat assessed as change in sympathetic outflow activation-induced systemic pressor response at 1 mg/kg, iv at 5 Hz frequency; type: functional; procedure, shortened: as §2
Rattus norvegicus [35] = assay: Antihypertensive activity in pithed rat assessed as change in phenylephrine-induced systemic pressor response at 1 mg/kg, iv in presence of 4 mg/kg phenylephrine; type: functional; procedure, shortened: as §1
Rattus norvegicus [36] = assay: Antihypertensive activity in pithed rat assessed as change in sympathetic outflow activation-induced systemic pressor response at 1 mg/kg, iv at 10 Hz frequency; type: functional; procedure, shortened: as §2

Compound `N=C(N)N1CCNc2ccc(Cl)cc2C1.O=[N+]([O-])O` has an Activity (Rattus norvegicus [1]) of -34 mmHg.
`CN1CCN(C(=N)N)Cc2ccccc21.O=[N+]([O-])O` was tested, and the Activity (Rattus norvegicus [2]) was -26%, the Activity (Rattus norvegicus [3]) was -57% and the Activity (Rattus norvegicus [4]) was -83%. For the same compound, the Activity (Rattus norvegicus [5]) was -73%, the Activity (Rattus norvegicus [1]) was -60 mmHg and the Activity (Rattus norvegicus [6]) was -67%. The Activity (Rattus norvegicus [7]) was -83%, the Activity (Rattus norvegicus [8]) was -5% and the Activity (Rattus norvegicus [9]) was -14%. It also gave an Activity (Rattus norvegicus [10]) of -20% and an Activity (Rattus norvegicus [11]) of -82%.
Compound `N=C(N)N1CCN2CCc3cccc(c32)C1.O=[N+]([O-])O` has an Activity (Rattus norvegicus [1]) of -12 mmHg.
`N=C(N)N1CCn2c3c(c4cccc(c42)C1)CCCC3.O=[N+]([O-])O` showed an Activity (Rattus norvegicus [1]) of -8 mmHg.
With `C[N+]1(C)CCNc2ccccc2C1.[I-]` the Activity (Rattus norvegicus [3]) was 1%, the Activity (Rattus norvegicus [12]) was -38% and the Activity (Rattus norvegicus [13]) was 44%. For the same compound, the Activity (Rattus norvegicus [5]) was 10%, the Activity (Rattus norvegicus [1]) was -46 mmHg and the Activity (Rattus norvegicus [14]) was 74%. It also gave an Activity (Rattus norvegicus [6]) of 9%, an Activity (Rattus norvegicus [15]) of -34% and an Activity (Rattus norvegicus [8]) of 39%. For the same compound, the Activity (Rattus norvegicus [9]) was 23% and the Activity (Rattus norvegicus [16]) was -35%.
`CN1CC[N+](C)(C)Cc2ccccc21.[I-]` was tested, and the Activity (Rattus norvegicus [1]) was -51 mmHg.
In the case of `CC1CNc2ccccc2C[N+]1(C)C.[I-]` (centres undefined), the Activity (Rattus norvegicus [1]) is reported as -4 mmHg.
`CCN1CC[N+](C)(CC)Cc2ccccc21.[I-]` (centres undefined) was tested, and the Activity (Rattus norvegicus [1]) was -21 mmHg.
`C[N+]1(C)CCNc2ccc(Cl)cc2C1.[I-]` was tested, and the Activity (Rattus norvegicus [1]) was -4 mmHg.
`COc1cc2c(cc1OC)NCC[N+](C)(C)C2.[I-]` showed an Activity (Rattus norvegicus [1]) of 2 mmHg.
Compound `C[N+]1(C)CCN2CCc3cccc(c32)C1.[I-]` has an Activity (Rattus norvegicus [17]) of 12%, an Activity (Rattus norvegicus [18]) of -42% and an Activity (Rattus norvegicus [19]) of -40%. For the same compound, the Activity (Rattus norvegicus [1]) was -48 mmHg, the Activity (Rattus norvegicus [20]) was -91% and the Activity (Rattus norvegicus [21]) was -47%. For the same compound, the Activity (Rattus norvegicus [22]) was 68%, the Activity (Rattus norvegicus [23]) was 18% and the Activity (Rattus norvegicus [24]) was -93%. The Activity (Rattus norvegicus [25]) was -87% and the Activity (Rattus norvegicus [26]) was 87%.
Compound `C[N+]1(C)CCn2c3c(c4cccc(c42)C1)CCCC3.[I-]` has an Activity (Rattus norvegicus [1]) of 3 mmHg.
`N/C(CN1CCNc2ccccc2C1)=N\O` gave an Activity (Rattus norvegicus [1]) of -12 mmHg.
For `N=C(N)N1CCNc2ccccc2C1.O=[N+]([O-])O`, the Activity (Rattus norvegicus [2]) was 8%, the Activity (Rattus norvegicus [27]) was -86% and the Activity (Rattus norvegicus [4]) was -39%. For the same compound, the Activity (Rattus norvegicus [28]) was 10%, the Activity (Rattus norvegicus [29]) was -100% and the Activity (Rattus norvegicus [1]) was -55 mmHg. It also gave an Activity (Rattus norvegicus [7]) of -50%, an Activity (Rattus norvegicus [30]) of -82% and an Activity (Rattus norvegicus [31]) of 3%. For the same compound, the Activity (Rattus norvegicus [10]) was 5% and the Activity (Rattus norvegicus [11]) was -58%.
Work on `N=C(N)NCCN1CCCCCCC1` [GUANETHIDINE] yielded an Activity (Rattus norvegicus [18]) of -100%, an Activity (Rattus norvegicus [32]) of 64% and an Activity (Rattus norvegicus [33]) of -85%. For the same compound, the Activity (Rattus norvegicus [19]) was -100%, the Activity (Rattus norvegicus [34]) was -72% and the Activity (Rattus norvegicus [21]) was -94%. The Activity (Rattus norvegicus [22]) was 160%, the Activity (Rattus norvegicus [23]) was 105% and the Activity (Rattus norvegicus [35]) was 57%. The Activity (Rattus norvegicus [36]) was -65%.
